In the library only some 1.4% were active in any assay of this set; here they are far more common.
TPT1 inhibitor – C. albicans TPT1 enzyme inhibition. recombinant caTPT1, FP RNA substrate dephosphorylation. inhibition, % at 5 µM. hit rate 0.81% among 300,000. AID 1962;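 active = inhibition above the mean of all tested compounds plus 3 SD, set per screening campaign, cut at about 24% in these data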;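 note: plate controls were DMSO alone for no effect and ferristatin control at 100 nM for full effect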
IDE inh – cellular human IDE inhibition; inhibition, % at 5.59 µM; P14735; HEK cells, FAbetaB cleavage, fluorescence polarization; AID 434962; hit rate 0.41% among 320,000;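 active = percent inhibition above the average of all tested compounds plus 3 SD, set per screening campaign, cut at about 16% in these data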;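 note: IDE supplied by intact live HEK cells; FP after avidin binding of uncleaved biotin substrate so inhibition keeps polarization high; 0% = DMSO wells and 100% = 60 µM reference IDE inhibitor Ii1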
HNF4A DNA FP – change in binding of human HNF4 alpha to DNA | P41235 | HNF4a-FITC DNA binding, fluorescence polarization, 1 h | activity change, % at 10 µM | hit rate 0.3% among 360,000 | AID 1224865; in the data active = activity change above about 30%, passing the limit was not always enough
Target sequence (P41235 whole entry, looked up): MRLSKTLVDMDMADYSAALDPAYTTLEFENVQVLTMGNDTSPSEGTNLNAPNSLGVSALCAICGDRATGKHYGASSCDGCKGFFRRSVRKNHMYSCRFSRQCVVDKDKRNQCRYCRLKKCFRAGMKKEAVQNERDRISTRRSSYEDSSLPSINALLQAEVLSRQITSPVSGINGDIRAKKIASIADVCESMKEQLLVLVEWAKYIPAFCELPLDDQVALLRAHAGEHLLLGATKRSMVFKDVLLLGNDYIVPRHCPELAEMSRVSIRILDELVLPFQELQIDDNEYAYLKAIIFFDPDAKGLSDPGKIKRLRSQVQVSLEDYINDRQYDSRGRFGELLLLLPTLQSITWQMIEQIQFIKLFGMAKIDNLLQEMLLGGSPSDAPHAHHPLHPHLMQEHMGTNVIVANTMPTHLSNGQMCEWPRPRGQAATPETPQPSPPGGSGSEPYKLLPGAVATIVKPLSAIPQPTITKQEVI
CSN inh – inhibitors of human CSN-mediated cullin deneddylation; AID 651999; Purified CSN, SCF-Nedd8-OG deneddylation, fluorescence polarization; hit rate 0.38% among 360,000; inhibition, % at 12.5 µM; Q92905;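 active = pattern-corrected inhibition above about 35%, with an unprinted fluorescence ratio check between 0.5 and 1.5, limit read from the data, passing the limit was not always enough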;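 note: 0% = enzyme with substrate and 100% = substrate without enzyme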
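Assay system: HEK293T-derived human Csn5 enzyme; quantity: 0.24 nM enzyme; medium: Tris/NaCl/DTT buffer, pH 7.5; also added: substrate SCFSkp2-Nedd8OG, 10 nM; doses: 12.5 µM compound; schedule: 90 min reaction at room temperature; signal: FP; read-out: % inhibition of substrate cleavage by Csn5; benchmarks: substrate-only high control, full reaction low control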
IDE act – activators of human insulin-degrading enzyme in cells; activation, % at 5.96 µM; AID 493087; P14735; HEK cells, FAbeta-B cleavage, fluorescence polarization; 0% vehicle, 100% cell-free pure enzyme wells; hit rate 0.073% among 340,000;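 active = activation above the mean of all tested compounds plus 3 SD, set per screening campaign, cut at about 17% in these data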
TPT1 inh confirm – confirmation of Candida albicans TPT1 inhibitors; hit rate 74% among 2,400; AID 2149; recombinant caTPT1, fluorescence polarization, RNase T1 coupled; shares compounds with TPT1 inhibitor; inhibition, % at 5 µM;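 active = inhibition above the primary screen limit, the mean inhibition of all tested compounds plus 3 SD, cut at about 25% in these data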
RNase T1 counter – counter-screen for TPT1 inhibitors: inhibitors of Aspergillus oryzae RNase T1; shares compounds with TPT1 inhibitor; RNase T1 cleavage, fluorescence polarization, 1536-well; inhibition, % at 5 µM; hit rate 83% among 2,400;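 active = inhibition above the solvent-only control well mean plus 3 SD, limit set per screening run, cut at about 23% in these data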;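 note: plate controls were DMSO wells with enzyme for no effect and wells without RNase T1 for full effect; inhibitors block cleavage so intact labeled substrate keeps polarization high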
Target sequence (P00651 whole entry, looked up): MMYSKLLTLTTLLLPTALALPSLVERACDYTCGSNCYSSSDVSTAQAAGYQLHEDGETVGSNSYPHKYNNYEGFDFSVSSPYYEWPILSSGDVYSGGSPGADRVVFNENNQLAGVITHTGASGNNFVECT
IDE cell inh cf – cellular human IDE inhibition, confirmation; shares compounds with IDE inh; HEK cells, FAbetaB cleavage, fluorescence polarization; inhibition, % at 5.59 µM; hit rate 51% among 1,200; AID 435028;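 active = mean inhibition across triplicate wells above the cutoff set by the earlier primary insulin-degrading enzyme screen, cut at about 16% in these data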;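 note: 0% = DMSO wells and 100% = 60 µM reference IDE inhibitor Ii1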
HEK cytotox – counter-screen for IDE inhibitors: cytotoxicity in HEK cells | hit rate 28% among 1,200 | shares compounds with IDE inh | inhibition, % at 5.59 µM | HEK293 cytotoxicity, ATP luminescence; in the data active = inhibition above about 22%;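 note: 0% = vehicle wells and 100% = reference cytotoxic drug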
IDE FP artifact – counter-screen for IDE inhibitors: fluorescent artifacts | 30 tested, under 10 active | IC50, µM | FP counterscreen for fluorescent artifacts, IDE probe project | AID 588718 | shares compounds with IDE inh
HNF4A confirm – change in binding of human HNF4 alpha to DNA, retest | shares compounds with HNF4A DNA FP | activity change, % at 12.5 µM | AID 1224897 | hit rate 99% among 210 | HNF4A-FITC DNA binding, fluorescence polarization, 1 h
Active calls of the source: *; · = no result given. Unless noted, the rule behind the calls is not given here.

SMILES | TPT1 inhibitor | IDE inh | HNF4A DNA FP | CSN inh | IDE act | IDE cell inh cf | HEK cytotox | others
Brc1cc2[nH]cnc2c2ccccc12 | 3.3 | 21.6* | 0.7 | 0.9 | -39.1 | 11.3 | 16.4
O=C1c2ccccc2C(c2nnnn2-c2ccc3c(c2)OCCO3)N1C1CC1 (stereo not drawn) | · | · | -2.4 | -0.1 | · | · | ·
Cc1ccccc1C(=O)/C=C1/SCC(=O)N1C | 26.8* | -0.6 | 37.8* | 46.2* | -3.9 | · | · | TPT1 inh confirm=23.5;RNase T1 counter=27.5*;HNF4A confirm=59.4*
O=C(Nc1ccc(-c2nc3ccccc3[nH]2)cc1)c1ccco1 | 2.2 | 14.6 | 0.7 | -3.5 | -8.8 | · | ·
Cn1cccc1/C=C1\SC(=S)N(NC(=O)c2cccc(Cl)c2)C1=O | 86.0* | -2.0 | 61.2* | 35.7* | -5.3 | · | · | TPT1 inh confirm=97.6*;RNase T1 counter=110.5*;HNF4A confirm=97.1*
O=C(COC(=O)C1CC2C=CC1C2)NCc1ccc(F)cc1 (stereo not drawn) | -4.8 | -4.3 | -4.1 | 5.3 | -0.3 | · | ·
Nc1c(/C=C2/C=CC(=O)C(O)=C2)c(=O)nc2sc(CC(=O)N3CCOCC3)nn12 | · | · | -0.9 | 53.1 | -4.5 | · | ·
C#CCOCCOCCOCCNc1nc(N2CCN(C(=O)CCCCCCCCCCNC(=O)Cn3cc(C[C@@H](C)O)nn3)CC2)nc(N2CCN(C(=O)CCCCCCCCCCNC(=O)Cn3cc(C[C@@H](C)O)nn3)CC2)n1 | -2.7 | -2.6 | 0.6 | 5.9 | -2.0 | · | ·
N#Cc1ccc(-c2cccnc2)nc1SCC(=O)c1ccccc1 | 67.2* | 23.4* | 46.2* | 30.1 | -40.8 | 41.7* | 17.8 | TPT1 inh confirm=66.1*;RNase T1 counter=73.5*;HNF4A confirm=48.9*
c1ccc(C[n+]2csc3ccccc32)cc1 | -3.0 | 26.1* | -2.2 | 2.0 | -38.4 | 11.0 | 9.6
O=C(Nc1ccc(F)cc1)N(Cc1cccs1)Cc1cc2cc3c(cc2[nH]c1=O)OCO3 | 2.9 | 1.5 | -0.8 | -4.6 | 5.2 | · | ·
Cc1ccc(CN2C(=O)CSCC2(C)C(=O)Nc2c(C)cccc2C)cc1 (stereo not drawn) | · | · | 7.2 | 0.2 | · | · | ·
CC(=O)Nc1ccc(S(=O)(=O)NCc2nc(-c3cccc(C)c3)no2)cc1 | 41.3* | -2.3 | 62.4* | 15.9 | 1.9 | · | · | TPT1 inh confirm=72.7*;RNase T1 counter=80.0*;HNF4A confirm=63.9*
C=CCn1c(SCC(=O)N2CCc3ccccc3C2)nc2sc(CC)cc2c1=O | 4.6 | 17.4* | 2.0 | 0.9 | -2.3 | 6.9 | 11.6
COc1ccc(N/C=C/c2nc(SC)nnc2C)cc1 | 111.3* | 4.1 | 44.6* | 27.7 | -13.1 | · | · | TPT1 inh confirm=108.1*;RNase T1 counter=110.9*;HNF4A confirm=61.7*
Cc1ccc(NC(=S)Nc2cccc3cnccc23)cc1 | -1.9 | -2.9 | 4.2 | 31.4 | 3.0 | · | ·
O=c1c2ccccc2sn1-c1cc(S(=O)(=O)N2CCOCC2)ccc1N1CCOCC1 | 2.2 | 58.5* | 0.8 | 4.0 | -32.2 | 59.1* | 17.1 | IDE FP artifact=>54.7
Cc1cc(C)c2c(=O)n(CC(=O)Nc3ccc(Br)c(C)c3)sc2n1 | 0.6 | 61.0* | 3.7 | -1.9 | -50.6 | 19.2* | 21.8
CC(OC(=O)c1ccc(S(C)(=O)=O)c([N+](=O)[O-])c1)C(=O)NC1C2CC3CC(C2)CC1C3 (stereo not drawn) | · | · | -0.3 | 5.4 | · | · | ·
CN1/C(=C\C=N\NC(=O)c2cccnc2)C(C)(C)c2ccccc21 | 0.1 | 2.7 | 4.0 | -2.2 | -1.2 | · | ·
COc1ccc(OC)c(CCNC(=O)Cn2sc3nc(C)cc(C)c3c2=O)c1 | 2.7 | 20.3* | · | · | · | 6.8 | 124.5*
CCC(=O)N1CCN(c2nc(-c3ccc(Cl)cc3)cs2)CC1 | 2.3 | 17.9* | -0.1 | -2.5 | -15.2 | 9.8 | 18.6
COC(=O)C1=CN(c2cccc(OCc3ccccc3)c2)C(N)=C(C#N)C1c1cccc(F)c1 (stereo not drawn) | · | · | 17.3 | 0.7 | · | · | ·
Cc1cc(C)c2c(=O)n(CC(=O)Nc3cccc(Cl)c3C)sc2n1 | -1.4 | 40.0* | 3.6 | -1.9 | -61.8 | 6.1 | 79.0*
CC1(C(=O)NS(=O)(=O)c2cccc(Cl)c2)CCN1C(=O)c1ccccc1CCc1ccccc1 (stereo not drawn) | · | · | -0.1 | 0.4 | · | · | ·
SMILES | TPT1 inhibitor | IDE inh | HNF4A DNA FP | CSN inh | IDE act | IDE cell inh cf | HEK cytotox | others
CN1CCc2c(sc(NC(=O)c3ccc(S(=O)(=O)N4CCCC4)cc3)c2C(N)=O)C1 | 115.9* | 6.0 | 35.5* | 13.9 | -5.5 | · | · | TPT1 inh confirm=132.8*;RNase T1 counter=133.7*;HNF4A confirm=32.1*
N#C/C(=C/c1ccc(O)c(O)c1)C(=O)NCc1ccc(Cl)cc1 | 8.6 | 24.2* | 0.9 | -0.9 | -31.6 | 33.2* | 8.6
Cc1cc(C)c2c(=O)n(CC(=O)NC3CCCC3)sc2n1 | -1.0 | 26.6* | 0.8 | 6.2 | -50.2 | 2.0 | 80.3*
COc1cc(/C=C(\C#N)C(=O)NCc2cccs2)ccc1O | 11.1 | 34.1* | -2.1 | 9.3 | -40.6 | 45.3* | 9.1
O=C(NC1CCCCC1)c1cccc2c1C(=O)c1ccc(N3CCCC3)cc1S2(=O)=O | · | 13.7 | 74.2 | 26.4 | -5.8 | · | ·
COC(=O)C1=C(C)N(c2ccc(F)cc2)/C(=C/c2ccc(O)cc2)C1=O | -0.7 | 19.5* | 4.5 | 4.5 | -39.6 | 76.3* | 12.1
Cn1cc(CN2CCC(C(=O)NC(c3ccc(-c4ccccc4)cc3)c3cnccn3)CC2)c2ccccc21 (stereo not drawn) | · | · | -3.1 | 0.9 | · | · | ·
CC1=Nc2ccccc2/C1=C/c1nc(-c2ccc(C)s2)oc1O | 165.8* | 12.7 | 54.8* | 31.8 | -11.4 | · | · | TPT1 inh confirm=179.1*;RNase T1 counter=169.6*;HNF4A confirm=73.6*
CN1C(=O)c2cccc3c(Cl)ccc(c23)C1=O | -5.1 | 3.8 | -5.6 | -0.3 | -0.2 | · | ·
Cc1sc2nc(COC(=O)c3ccc(O)cc3)[nH]c(=O)c2c1C | 4.0 | -0.9 | 3.7 | 4.8 | 1.8 | · | ·
Cc1cccc(C(=O)NC(=S)Nc2ccccc2C(F)(F)F)c1 | -0.2 | 5.0 | -4.0 | -11.4 | 1.5 | · | ·
Oc1ccc2c(ccc3[nH]cnc32)c1 | -3.3 | 3.2 | 7.9 | -3.5 | 3.2 | · | ·
CCCc1nc2cc(C)c(Br)c(C)n2c1Cc1ccc(OC)cc1C | · | · | 5.8 | -0.3 | · | · | ·
CC1=CC(C)(C)Nc2ccc(OC(=O)CN3C(=O)c4ccccc4C3=O)cc21 | 4.6 | 19.4* | -1.7 | -6.0 | -2.6 | 41.0* | 122.6*
COc1ccc(NC(=O)c2ccccc2)cc1NS(=O)(=O)c1ccc(F)cc1 | 2.2 | 6.5 | 4.6 | -4.3 | 3.9 | · | ·
Fc1cccc(C[n+]2csc3ccccc32)c1 | 2.4 | 22.4* | 2.8 | -1.6 | -38.2 | 10.7 | 12.4
O=C(NCc1cccc(Cl)c1)C1Cc2c(-c3ccccc3)ccnc2O1 (stereo not drawn) | · | · | -1.0 | -3.0 | · | · | ·
